# Measurements pooled from the literature.
# Organism: Staphylococcus aureus
# Observed: microbial growth
Compound,technique,strain,time,notes,MIC
O=C(O)c1cn(C2CC2)c2cc(N3CCNCC3)c(F)cc2c1=O,broth dilution,ATCC25923,16 h,,6.25 µM
CN1CCN(CCNCc2cc3ccccc3nc2SCc2ccccc2)CC1,broth dilution,,,,64 µg/mL
CCCCCCC#Cc1cncc(-c2nnc(SCc3ccc([N+](=O)[O-])o3)n2CCCN)c1,broth dilution,ATCC29213,,,> 64 µg/mL
COc1cccc(OC)c1C(=O)N[C@@H]1C(=O)N2[C@@H]1SC(C)(C)[C@@H]2C(=O)O,broth dilution,ATCCBAA44 BAA44,,,> 64 µg/mL
CC[C@H]1OC(=O)[C@H](C)[C@@H](O[C@H]2C[C@@](C)(OC)[C@@H](O)[C@H](C)O2)[C@H](C)[C@@H](O[C@@H]2O[C@H](C)C[C@H](N(C)C)[C@H]2O)[C@](C)(O)C[C@@H](C)/C(=N\OCOCCOC)[C@H](C)[C@@H](O)[C@]1(C)O,agar dilution,ATCC43300,,,16 µg/mL
Cc1ccc2[nH]nc(-c3nnc(Nc4ccc(Cl)c(Cl)c4)s3)c2c1,,ATCC29213,,,97.5 µg/mL
COc1cc2cc(CNCCN3CCN(C)CC3)c(SCc3ccccc3)nc2c(OC)c1OC,broth dilution,,,,128 µg/mL
Cc1ccc2[nH]nc(-c3nnc(Nc4ccc(Br)cc4)s3)c2c1,,ATCC29213,,,154 µg/mL
[H]/N=C(\N/C(=N/[H])NCCCCCCNC(=N)NC(=N)Nc1ccc(Cl)cc1)Nc1ccc(Cl)cc1,,ATCC33591 MRSA,,drug-resistant strain,1 µM
CCC[C@@H]1C[C@@H](C(=O)N[C@@H]([C@H]2O[C@H](SC)[C@H](O)[C@@H](O)[C@H]2O)[C@@H](C)O)N(C)C1,broth dilution,USA300,,,2 µg/mL
CC(=O)c1ccc2cc(S(=O)(=O)NCc3ccccc3)ccc2c1,broth dilution,ATCC25923,,,40000 µg/mL
CCCCCCC#Cc1cncc(-c2nnc(SCc3cc([N+](=O)[O-])cc([N+](=O)[O-])c3)n2C2CCNCC2)c1,broth dilution,ATCC29213,,,8 µg/mL
COc1c(N2C[C@@H]3CCCN[C@@H]3C2)c(F)cc2c(=O)c(C(=O)O)cn(C3CC3)c12,agar dilution,ATCC25923,,,0.0625 µg/mL
CCN1CCC(CCNCc2cc3cc(OC)c(OC)c(OC)c3nc2SCc2ccccc2)CC1,broth dilution,,,,128 µg/mL
CC(=O)NC[C@H]1CN(c2ccc(N3CCOCC3)c(F)c2)C(=O)O1,agar dilution,ATCC43300,,,2 µg/mL
CCCCCCCCN=c1ccn(CCCCCCCCCCn2ccc(=NCCCCCCCC)cc2)cc1,,ATCC33591 MRSA,,drug-resistant strain,1 µM
Cc1cc(O)cc(Nc2nnc(-c3n[nH]c4ccc(C)cc34)s2)c1,,ATCC29213,,,87.6 µg/mL
CCCCCCCCCCCC[N+](C)(C)Cc1ccccc1,,MRSA USA300,,drug-resistant strain,8 µM
CCCCCCC#Cc1cncc(-c2nnc(SCc3cc([N+](=O)[O-])cc([N+](=O)[O-])c3)n2CCCN)c1,broth dilution,MRSA,,,8 to 16 µg/mL
CC1(C)S[C@@H]2[C@H](NC(=O)[C@H](N)c3ccccc3)C(=O)N2[C@H]1C(=O)O,agar dilution,ATCC29213,,,16 µg/mL
CC(=O)NC[C@H]1CN(c2ccc(N3CCOCC3)c(F)c2)C(=O)O1,broth dilution,ATCCBAA44 BAA44,,,0.5 µg/mL
Cc1ccc2[nH]nc(-c3nnc(Nc4ccc(F)cc4Cl)s3)c2c1,,ATCC29213,,,29.7 µg/mL
CC[C@H]1OC(=O)[C@H](C)[C@@H](O[C@H]2C[C@@](C)(OC)[C@@H](O)[C@H](C)O2)[C@H](C)[C@@H](O[C@@H]2O[C@H](C)C[C@H](N(C)C)[C@H]2O)[C@](C)(O)C[C@@H](C)C(=O)[C@H](C)[C@@H](O)[C@]1(C)O,broth dilution,ATCCBAA44 BAA44,,,> 64 µg/mL
COc1ccc(-n2nc(C(=O)c3ccc(Nc4cnccn4)cc3)sc2=N)cc1,broth dilution,ATCC25923,,,6.25 µg/mL
CCCCCCC#Cc1cncc(-c2nnc(SCc3cc([N+](=O)[O-])cc([N+](=O)[O-])c3)n2CCOC2OC(CN)C(O)C2O)c1 (centres unmarked),broth dilution,ATCC29213,,,> 64 µg/mL
CN[C@H](CC(C)C)C(=O)N[C@H]1C(=O)N[C@@H](CC(N)=O)C(=O)N[C@H]2C(=O)N[C@H]3C(=O)N[C@H](C(=O)N[C@H](C(=O)O)c4cc(O)cc(O)c4-c4cc3ccc4O)[C@H](O)c3ccc(c(Cl)c3)Oc3cc2cc(c3O[C@@H]2O[C@H](CO)[C@@H](O)[C@H](O)[C@H]2O[C@H]2C[C@](C)(N)[C@H](O)[C@H](C)O2)Oc2ccc(cc2Cl)[C@H]1O,broth dilution,MRSA,,,0.67 µM
CC[C@H]1OC(=O)[C@H](C)[C@@H](O[C@H]2C[C@@](C)(OC)[C@@H](O)[C@H](C)O2)[C@H](C)[C@@H](O[C@@H]2O[C@H](C)C[C@H](N(C)C)[C@H]2O)[C@](C)(O)C[C@@H](C)CN(C)[C@H](C)[C@@H](O)[C@]1(C)O,broth dilution,USA300,,,> 64 µg/mL
Cc1onc(-c2ccccc2)c1C(=O)N[C@@H]1C(=O)N2[C@@H]1SC(C)(C)[C@@H]2C(=O)O,,ATCC29213 MSSA,,drug-resistant strain,0.25 µg/mL
CC(=O)C1=NN(c2ccc([N+](=O)[O-])cc2)C(=C(C#N)C(=O)c2ccc(Nc3cnccn3)cc2)S1,broth dilution,ATCC25923,,,6.25 µg/mL
O=C(N[C@H](CO)[C@H](O)c1ccc([N+](=O)[O-])cc1)C(Cl)Cl,broth dilution,,,,64 µg/mL
CN[C@H](CC(C)C)C(=O)N[C@H]1C(=O)N[C@@H](CC(N)=O)C(=O)N[C@H]2C(=O)N[C@H]3C(=O)N[C@H](C(=O)N[C@H](C(=O)O)c4cc(O)cc(O)c4-c4cc3ccc4O)[C@H](O)c3ccc(c(Cl)c3)Oc3cc2cc(c3O[C@@H]2O[C@H](CO)[C@@H](O)[C@H](O)[C@H]2O[C@H]2C[C@](C)(N)[C@H](O)[C@H](C)O2)Oc2ccc(cc2Cl)[C@H]1O,agar dilution,ATCC43300,,,2 µg/mL
N=c1sc(C(=O)c2ccc(Nc3cnccn3)cc2)nn1-c1ccc([N+](=O)[O-])cc1,broth dilution,ATCC25923,,,3.12 µg/mL
Cc1cc(Nc2nnc(-c3n[nH]c4ccc(C)cc34)s2)cc([N+](=O)[O-])c1,,ATCC29213,,,78 µg/mL
CCCCCCC#Cc1cncc(-c2nnc(SCc3cc(C(F)(F)F)cc(C(F)(F)F)c3)n2CCCN)c1,broth dilution,MRSA,,,4 µg/mL
Brc1ccc2nc(SCc3ccccc3)c(CNCCC3CCN(C4CCCC4)CC3)cc2c1,broth dilution,,,,32 µg/mL
C=C[C@]1(C)C[C@@H](OC(=O)CS[C@@H]2C[C@H]3CC[C@@H](C2)N3C)[C@]2(C)[C@H](C)CC[C@]3(CCC(=O)[C@H]32)[C@@H](C)[C@@H]1O,agar dilution,ATCC43300,,,0.0625 µg/mL
CC(=O)OCC1=C(C(=O)O)N2C(=O)[C@@H](NC(=O)Cc3cccs3)[C@H]2SC1,broth dilution,ATCC25923,,,6.25 µg/mL
CN[C@H](CC(C)C)C(=O)N[C@H]1C(=O)N[C@@H](CC(N)=O)C(=O)N[C@H]2C(=O)N[C@H]3C(=O)N[C@H](C(=O)N[C@H](C(=O)O)c4cc(O)cc(O)c4-c4cc3ccc4O)[C@H](O)c3ccc(c(Cl)c3)Oc3cc2cc(c3O[C@@H]2O[C@H](CO)[C@@H](O)[C@H](O)[C@H]2O[C@H]2C[C@](C)(N)[C@H](O)[C@H](C)O2)Oc2ccc(cc2Cl)[C@H]1O,broth dilution,ATCC29213,,,1 µg/mL
